Sampled rows, rich in hits. Any-hit rate of the full collection: about 2.6%.
NR1D1 modulator: modulates human Rev-erb alpha binding to DNA; P20393; Rev-erbα–FITC-DNA binding, fluorescence polarization, 90 min; activity, % at 10 µM; 0.79% of 370,000 active; AID 1259318;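 active = activity above about 14%, limit read from the data; passing the limit was not always enough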;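 also: 0% = DMSO wells with 35 nM protein and 100% = DMSO wells with 750 nM protein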
NR2E3 ag-1: human photoreceptor-specific nuclear receptor agonism; 0.35% of 360,000 active; inhibition of corepressor binding, % at 3.98 µM; Q9Y5X4; CHO-S Gal4-NCOR/VP16-NR2E3 two-hybrid, luciferase;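 active = inhibition above the mean of all tested compounds plus 3 SD, cut at about 70% in these data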;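 also: 0% = DMSO with NR2E3 transfected cells and 100% = cells lacking NR2E3 construct; higher means lower luciferase signal from less NR2E3 corepressor binding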
Target sequence (Q9Y5X4 whole entry, looked up, the tested form may be a part): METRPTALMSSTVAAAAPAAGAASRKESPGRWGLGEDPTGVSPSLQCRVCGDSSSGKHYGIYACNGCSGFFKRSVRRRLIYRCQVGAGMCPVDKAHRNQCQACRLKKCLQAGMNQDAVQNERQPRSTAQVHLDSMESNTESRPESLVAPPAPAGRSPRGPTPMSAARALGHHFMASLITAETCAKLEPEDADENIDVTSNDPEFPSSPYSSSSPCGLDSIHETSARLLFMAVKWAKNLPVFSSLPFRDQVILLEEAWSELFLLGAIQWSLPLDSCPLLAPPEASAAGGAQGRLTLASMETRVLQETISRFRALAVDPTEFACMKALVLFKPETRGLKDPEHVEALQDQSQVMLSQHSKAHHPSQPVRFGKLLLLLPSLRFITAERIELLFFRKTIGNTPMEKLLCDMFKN
rCAG binder: molecules binding r(CAG) RNA repeats; inhibition, % at 3 µM; r(CAG) RNA repeat, TO-PRO-1 dye displacement fluorescence; 1.3% of 370,000 active;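 active = inhibition above the plate cutoff, the mean of all test compounds on that plate plus 3 SD, cut at about 35% in these data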;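 also: 0% = DMSO alone and 100% = 100 µM mitoxantrone as full dye displacement; higher means more dye released from RNA so lower well fluorescence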
PG9 Ab binder: binds the HIV-1 gp120 antibody PG9. AID 624416. 0.43% of 360,000 active. inhibition, % at 6.7 µM. TR-FRET gp120-PG9 antibody binding; in the data active = inhibition above about 8.5%
NR2E3 ag-2: activates human photoreceptor nuclear receptor NR2E3; inhibition of corepressor binding, % at 4.78 µM; GST-NR2E3/biotin-RetCOR TR-FRET, 1536-well; Q9Y5X4; 0.12% of 320,000 active; AID 2300;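 active = percent inhibition above the cutoff of mean plus 3 SD of all tested compounds, set per screening campaign, cut at about 20% in these data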;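 also: 0% = DMSO wells and 100% = biotin wells as full block of FRET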
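Material: NR2E3–RetCOR corepressor complex / Amount: 1.35 nM GST-NR2E3 / Medium: Tris pH 7.5 / Compound: single nominal compound dose of 4.8 µM / Incubation: 5 h at 4 °C / Technique: TR-FRET, Eu(K)-anti-GST donor, streptavidin-D2 acceptor, ex 340, em 617/671 nm / Read-out basis: percent loss of FRET ratio relative to control wells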
rCAG bind conf: r(CAG) RNA repeat binding, confirmation. TO-PRO-1 dye displacement fluorescence. shares compounds with rCAG binder. inhibition, % at 3 µM. 70% of 4,300 active;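 active = inhibition above a per-plate cutoff, the mean inhibition of sample wells plus 3 SD, cut at about 35% in these data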;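 also: loss of TO-PRO-1 fluorescence as compound displaces dye from 1x1 AA loop RNA; 0% = DMSO only wells and 100% = 100 µM mitoxantrone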
DNA CAG counter: counter-screen for rCAG RNA binders: DNA CAG dye complex inhibitors; shares compounds with rCAG binder; d(CAG) DNA oligo TO-PRO-1 dye displacement, fluorescence; inhibition, % at 3 µM; 94% of 4,300 active; AID 652068;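 active = inhibition above its plate's cutoff, the mean test-well inhibition plus 3 SD, cut at about 4.8% in these data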;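 also: 0% = DNA dye mix with DMSO and 100% = 100 µM mitoxantrone; hits displace the dye from DNA and so lower well fluorescence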
NR1D1 mod conf: confirmation of modulators of human Rev-erb alpha DNA binding; shares compounds with NR1D1 modulator; activation, % at 25 µM; Rev-erb alpha FITC-DNA binding, fluorescence polarization, 90 min; 61% of 3,000 active;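 active = activation at or above a set limit, or at least 3 SD above the negative control mean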;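 also: 0% = 35 nM protein with DMSO and 100% = 750 nM protein high control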
RORg DNA counter: counter-screen for Rev-erb alpha modulators: RORgamma DNA binding | purified RORgamma protein-FITC-DNA binding, fluorescence polarization | AID 1259320 | shares compounds with NR1D1 modulator | 8% of 910 active | IC50, µM;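 active = Compounds whose fitted half-maximal concentration for disrupting protein-DNA binding is below 10 micromolar; the record names Rev-erb in its text, so the target is in doubt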
* hit, by the source's call; i = inactive; / = not tested or not shown; ! = not confirmed by another sample.

SMILES | NR1D1 modulator | NR2E3 ag-1 | rCAG binder | PG9 Ab binder | NR2E3 ag-2 | NR1D1 mod conf | others
COC(=O)c1cc2c(c3c4ccccc4n(S(=O)(=O)c4ccc(OC)cc4)c13)C(=O)N(Cc1ccccc1OC)C2 | 15.6 | / | 18.2 | -0.2 | / | /
COc1ccc(OC)c(S(=O)(=O)Nc2ccc3c(c2)N(C(C)=O)CCC3)c1 | 4.0 | 7.9 | 3.3 | -0.9 | -4.9 | /
COC(=O)Cn1c(=O)c2c(nc3n2CC(C)CN3Cc2ccccc2)n(C)c1=O (stereo not given) | 2.5 | -19.2 | -6.1 | -3.8 | -0.8 | /
COc1ccc(NC(=O)/C(C#N)=C\c2ccc(N3CCOCC3)o2)cc1 | 65.3* | -41.3 | -100.7 | -20.3 | -9.7 | 40.5* | RORg DNA counter=i
COc1ccc2nc(Nc3nc(CSc4nc5ccccc5[nH]4)cc(=O)[nH]3)nc(C)c2c1 | -2.9 | 16.7 | 20.2 | -3.4 | -0.3 | /
O=C1NC(=S)S/C1=C\c1ccc(SCc2ccccc2)o1 | -15.2 | 15.9 | 81.9* | -0.3 | 0.1 | / | rCAG bind conf=79.1*;DNA CAG counter=43.4*
O=[N+]([O-])c1cc(-c2cnc3ccccc3n2)ccc1Cl | 92.7* | -33.3 | 1.8 | -1.9 | -3.6 | 68.4* | RORg DNA counter=>40
Cc1cc(NC(=O)c2cccs2)cc(-c2nc3ncccc3o2)c1O | 71.3* | -6.2 | 2.6 | 0.7 | 2.6 | 67.5* | RORg DNA counter=>40
CCOC(=O)c1c(NC(=S)Nc2ccc(C)cc2)sc2c1CCC2 | 76.1* | -8.7 | 11.5 | -1.8 | 2.6 | 84.0* | RORg DNA counter=>40
CCCCCCCCCCCCCCCC[n+]1ccccc1 | 24.7*! | 3.8 | 6.9 | -0.7 | / | -3.5
COC(=O)c1sccc1NC(=O)C12CC3CC(CC(C3)C1)C2 | 25.4* | -28.9 | 0.9 | -0.5 | 5.9 | 22.3*
O=S(=O)(O)c1cccc(N=Nc2c(O)ccc3ccccc23)c1 | 30.2* | -13.2 | 38.4* | -8.2 | 0.9 | 5.9 | rCAG bind conf=35.6*;DNA CAG counter=9.7*
CCOC(=O)c1c(-c2ccccc2)csc1NC(=O)/C(C#N)=C\c1ccc(O)c(OC)c1 | 41.9* | -45.8 | 48.6* | -1.8 | / | 11.8* | rCAG bind conf=63.7*;DNA CAG counter=36.3*
CCC(=O)N1CCCc2cc(S(=O)(=O)N3CCN(c4ncccn4)CC3)ccc21 | 1.7 | -6.6 | 1.2 | -0.4 | -0.3 | /
COC(=O)[C@]12C[C@H](CC(=O)NCc3ccc(C)o3)C(=O)N(CCC3=CCCCC3)C1=C[C@H](C1CCCC1)O[C@@H]2C | 3.9 | / | 6.0 | / | / | /
COC(=O)c1cc2c(c3c4cc(C)ccc4n(S(=O)(=O)c4cccc(C)c4)c13)C(=O)N(C)C2 | 0.1 | / | 11.5 | 1.4 | / | /
O=C(N/N=C/c1ccccc1C(=O)O)c1cccc(S(=O)(=O)Nc2cc(Cl)ccc2Cl)c1 | 1.8 | -13.1 | 49.3* | -1.0 | -2.2 | / | rCAG bind conf=28.0;DNA CAG counter=6.8*
Cc1cccc(N2C(=O)c3cccc4c(N)ccc(c34)C2=O)c1 | 245.2* | -39.2 | i | -7.4 | -6.9 | 198.9* | RORg DNA counter=i
CCOc1ccc(C(=O)Nc2nnc(S(=O)(=O)N(C)Cc3ccco3)s2)cc1 | 3.4 | -6.0 | 35.5* | -1.6 | 6.4 | / | rCAG bind conf=36.8*;DNA CAG counter=10.6*
CNC(=S)N(Cc1ccc(OC)cc1)Cc1cc2cc(C)ccc2[nH]c1=O | 40.5* | -26.9 | -1.7 | 0.2 | -1.2 | 24.9*
Fc1cccc(-c2nnn3c2nc(Cl)c2ccccc23)c1 | 90.3* | -69.4 | 3.6 | 0.5 | / | 19.0*
Cc1sc2ncnc(N3CCC(C(=O)Nc4ccc(Cl)cc4Cl)CC3)c2c1C | 6.0 | 7.6 | 2.6 | 1.5 | -0.4 | /
O=C(CNC(=O)Cc1ccccc1)NCC(=O)OCc1ccc(C(=O)c2ccccc2)cc1 | 21.7* | -9.7 | / | / | 1.8 | 19.7*
O=S(=O)(/N=C(/Nc1nc2ccccc2s1)c1ccccc1)c1ccc(F)cc1 | 19.1* | -25.4 | 38.0* | 1.5 | / | -3.1 | rCAG bind conf=30.7;DNA CAG counter=6.6*
O=C(NCc1ccccc1)[C@H]1CCCN1 | 5.2 | / | 0.7 | 0.6 | / | /
SMILES | NR1D1 modulator | NR2E3 ag-1 | rCAG binder | PG9 Ab binder | NR2E3 ag-2 | NR1D1 mod conf | others
O=C(C[n+]1ccccc1)N/N=C/c1c(F)cccc1Cl | -1.7 | -23.1 | -0.8 | -1.7 | -1.1 | /
O=C(NN1C(=O)/C(=C/c2ccc(O)c([N+](=O)[O-])c2)SC1=S)c1ccccc1Cl | 16.9* | -41.2 | 38.9* | -2.2 | 3.7 | 27.6* | rCAG bind conf=15.4;DNA CAG counter=5.5*
CCc1nc(SCC(=O)Nc2cc(C)ccc2OC)c2c(C)c(C)sc2n1 | 18.0* | -26.0 | 34.9* | -0.8 | -1.6 | 7.9 | rCAG bind conf=4.0;DNA CAG counter=1.7
COc1cc(N=Nc2cccc(S(N)(=O)=O)c2)c2ccccc2c1N | 34.8* | 21.0 | 51.9* | -6.4 | -1.9 | 13.6 | rCAG bind conf=20.2;DNA CAG counter=12.4*
COc1ccccc1OCC(=O)NNC(=O)C1CCN(c2ncnc3sc(C)c(C)c23)CC1 | 2.4 | -21.5 | -1.9 | -0.1 | 0.4 | /
CC1=NN(c2ccccc2)C(=O)/C1=C/C=C/c1ccccc1 | 5.9 | -15.6 | 4.9 | -2.6 | 7.2 | /
O=C(CCn1c(=S)[nH]c2cc3c(cc2c1=O)OCO3)NCc1ccccc1Cl | 3.0 | -9.9 | 2.8 | -0.4 | 3.1 | /
COC(=O)c1c(C(=O)c2ccc(Br)cc2)n(C)c2ccccc12 | 17.9* | -11.3 | 1.4 | 4.1 | 6.3 | 20.7*
COc1ccc(NS(=O)(=O)CC(C)C)c(OC)c1 | -0.5 | 11.0 | 0.4 | -0.9 | 4.8 | /
CC1=NCCN1S(=O)(=O)c1c(C(C)C)cc(C(C)C)cc1C(C)C | 44.6* | -8.4 | -6.7 | 1.2 | 4.8 | 44.4* | RORg DNA counter=>40
COC(=O)c1ccc(C2C(C(=O)c3ccc(C)o3)=C(O)C(=O)N2c2cc(C)on2)cc1 (stereo not given) | -0.9 | 6.5 | 17.1 | 1.0 | 7.3 | /
CCNC(=O)N1CCN(c2ccc(N3CCN(Cc4ccccc4)[C@@H](C)C3)c(C)c2)[C@@H](C)C1 | -3.3 | / | 1.6 | -1.4 | / | /
Cc1ccc(NC(=S)NC(=O)c2ccc(F)cc2)cc1S(=O)(=O)Nc1cccc(Cl)c1 | 2.3 | -14.7 | 19.9 | 0.6 | -1.2 | /
Cc1ccc2nc(NC(=O)CN3CCN(c4ccccn4)CC3)sc2c1 | -1.3 | -13.2 | -4.1 | -2.4 | -2.4 | /
CSc1nc2cc(C)nn2c(-c2ccccc2Cl)c1C#N | 41.7* | 0.8 | 3.5 | -1.3 | -4.7 | 14.6
CC(C)C[C@H]1CN(CCCC[C@@H]2CNC(=O)C(=O)N2Cc2ccccc2)C(=O)C(=O)N1CC1CCCCC1 | -3.0 | -41.9 | -1.6 | 1.0 | / | /
Cc1[nH]c2ccccc2c1/C=N/Nc1ccc([N+](=O)[O-])cc1 | 21.8* | -8.8 | 56.4* | -1.2 | -0.5 | 16.0 | rCAG bind conf=32.3;DNA CAG counter=20.6*
CN(C)/C=C1/Sc2ccccc2C1=O | 1.5 | 1.2 | 3.3 | -7.2 | -6.1 | /

High-throughput results: PubChem BioAssay, several laboratories
